Screens (PubChem BioAssay)
ABCB6 inh MLPCN: human ABCB6 transporter inhibition | Q9NP58 | actives 0.19% (n = 360,000) | fluorescence ratio to DMSO, % at 10 µM | K562-ABCB6 porphyrin accumulation, flow cytometry, 1 h; stronger effect = lower value;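 active = fluorescence ratio to DMSO below 75%, the collection mean minus 3 SD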;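 also: signal is porphyrin accumulated inside mitochondria; 100% equals median channel fluorescence of DMSO control wells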
AHR activator: activates the human aryl hydrocarbon receptor; P35869; AHR-responsive luciferase reporter cells, luminescence; activation, % at 5 µM; actives 2.5% (n = 320,000); in the data active = activation above about 47%;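 also: 0% = vehicle wells and 100% = reference agonist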
FXN GAA850 act: activators of GAA850 frataxin (FXN) promoter | HEK293 lucGAA850 FXN promoter luciferase reporter, 24 h; percent of 10 µM SAHA response | activation, % at 6 µM | actives 0.56% (n = 360,000);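 active = activation above the average of all compounds screened plus 3 SD, cutoff fixed separately per campaign, cut at about 7.5% in these data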;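 also: 0% = DMSO wells and 100% = 10 µM SAHA wells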
STAT3 activator: increases IL-6 driven STAT3 reporter signal | U3A cells, IL-6 STAT3-luciferase reporter, luminescence; 100% = signal with IL-6 EC80 alone | activation (% of control), % at 5.6 µM | actives 0.91% (n = 190,000) | AID 871;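 active = activation above the screen-wide mean of compound activation plus 3 SD, cut at about 130% in these data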;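 also: 0% = background luminescence of wells with medium and substrate only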
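Material: human U3A cells carrying STAT3-luciferase construct. Measured by: reporter luminescence signal. Timing: compound 1 h, then IL-6 6 h at 37 °C.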
AHR act cf: human AHR activation, confirmation; human cells, AHR-responsive luciferase reporter, luminescence; shares compounds with AHR activator; AID 2845; activation, % at 9 µM; actives 87% (n = 2,300); in the data active = activation above about 49%;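 also: HepG2 hepatoma cells carrying a DRE-driven firefly luciferase reporter; 0% = vehicle wells and 100% = reference agonist wells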
PXR counter: PXR activation, counter-screen for AHR activators; cell-based PXR reporter, luciferase luminescence; AID 434939; actives 88% (n = 2,300); shares compounds with AHR activator; activation, % at 11.6 µM; in the data active = activation above about 11%;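 also: human hepatoma DPX-2 cells expressing full-length human PXR; 0% = DMSO and 100% = reference agonist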
Target sequence (O75469 whole entry, looked up): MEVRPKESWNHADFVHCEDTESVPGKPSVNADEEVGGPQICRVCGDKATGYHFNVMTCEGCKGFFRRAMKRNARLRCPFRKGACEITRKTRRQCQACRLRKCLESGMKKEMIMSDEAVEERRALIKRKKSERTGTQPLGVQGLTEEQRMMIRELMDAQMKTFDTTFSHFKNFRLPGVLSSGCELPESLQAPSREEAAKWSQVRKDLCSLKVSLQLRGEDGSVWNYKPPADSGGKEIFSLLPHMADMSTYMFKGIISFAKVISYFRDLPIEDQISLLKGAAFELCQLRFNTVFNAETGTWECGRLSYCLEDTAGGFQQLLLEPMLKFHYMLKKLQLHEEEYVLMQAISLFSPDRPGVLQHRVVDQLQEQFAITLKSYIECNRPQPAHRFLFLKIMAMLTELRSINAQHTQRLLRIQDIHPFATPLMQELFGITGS
Starred values were filed as active, the others as inactive; / = no result given. Rows were chosen to be rich in hits. Some 3.3% of all compounds tested hit in one or more screens of this group.

SMILES	ABCB6 inh MLPCN	AHR activator	FXN GAA850 act	STAT3 activator	AHR act cf	PXR counter
O=C(OCc1ccccc1)/C(=C(\O)c1ccccc1Br)c1ccc(-c2ccccc2)cn1	101	5	1	/	/	/
O=C(Nc1ccc2c(c1)OCO2)c1cccc(S(=O)(=O)N2CCOCC2)c1	106	112*	4	/	91*	36*
O=C(Nc1cccc(OC(F)(F)F)c1)C1Cc2c(-c3ccc(Cl)cc3)ccnc2O1 (stereo not drawn)	91	/	0	/	/	/
S=C(NCc1ccco1)Nc1ccc(Br)cn1	94	81*	1	/	59*	17*
O=C(NCc1cccnc1)c1ccc(NC(=O)c2cccc([N+](=O)[O-])c2)cc1	93	3	0	96	/	/
COc1cc2ncnc(Nc3ccc4c(c3)OCO4)c2cc1OC	95	104*	1	/	101*	25*
Cc1ccnc(NC(=O)c2oc3ccccc3c2C)c1	100	44	3	/	/	/
CCn1cnc2cc(NCc3nc4ccccc4n3C)ccc21	100	93*	2	86	65*	83*
Cc1cc2n(n1)SC(Nc1ccc(F)c(Cl)c1)N2 (stereo not drawn)	91	89*	2	85	106*	52*
O=C(NCCc1ccccc1)c1c[nH]c2c(F)cccc2c1=O	98	141*	3	/	130*	83*
c1ccc(-c2noc(-c3cccc4ccccc34)n2)nc1	93	103*	1	94	21	10
COC(=O)c1ccccc1NC(=O)c1c(Br)cnn1C	100	3	0	110	/	/
c1ccc(-c2c3ccccc3nc3[nH]c4ccccc4c23)cc1	95	103*	2	103	68*	32*
COc1cccc2c(=O)c3cccc(N)c3[nH]c12	114	80*	2	93	60*	/
Cc1sc2nc(CSc3ccc([N+](=O)[O-])c(C(F)(F)F)c3)[nH]c(=O)c2c1C	101	83*	1	105	76*	32*
CCOc1ncccc1C(=O)Nc1nnc(C2CC2)s1	92	104*	0	92	95*	36*
COc1ccc(-c2[nH]c(-c3ccc(F)cc3)nc2SCC(=O)NCc2ccco2)cc1OC	96	80*	-1	95	63*	57*
Cc1ccc(C)c(NC(=S)N2CCN(S(C)(=O)=O)CC2)c1	93	/	2	/	/	/
CCC/C=C/c1ccc(CN2C(C)C(=O)N(Cc3cn(CC4CCCCC4)nn3)CCS2(=O)=O)cc1 (stereo not drawn)	98	/	2	/	/	/
Cc1cc(=O)[nH]c(-c2ccc(C(F)(F)F)cc2)n1	101	87*	1	/	114*	11*
Nc1ccccc1C#Cc1ccc2[nH]ccc2c1	101	94*	4	/	120*	24*
COc1nc(=O)n(C2CCCO2)cc1C (stereo not drawn)	94	/	2	/	/	/
Cc1ccccc1S(=O)(=O)NC(=O)C1(C)CCN1C(=O)Cc1ccccc1Cl (stereo not drawn)	100	/	-1	/	/	/
COc1ccc(C)c2sc(NNC(=O)COc3ccccc3)nc12	/	80*	/	99	99*	15*
Cc1ccc2oc(C(Cl)(Cl)Cl)cc(=O)c2c1	108	3	-2	88	/	/
SMILES	ABCB6 inh MLPCN	AHR activator	FXN GAA850 act	STAT3 activator	AHR act cf	PXR counter
CCCc1c(C(=O)N/N=C/c2ccc(OCc3ccccc3)c(OC)c2)nnn1-c1nonc1N	97	1	-2	/	/	/
CN1CCN(/N=C/c2nc(-c3ccccc3Cl)n3ccccc23)CC1	101	25	1	105	/	/
Cc1cc(=O)[nH]c(SCc2ccccc2)n1	107	4	2	/	/	/
O=C(N/N=C/c1sc(N2CCOCC2)nc1-c1ccccc1)c1ccc(O)cc1	100	95*	5	74	49*	11*
Cc1ccc(S(=O)(=O)c2nc(S(=O)(=O)c3ccccc3)sc2N2CCN(C)CC2)cc1	100	-2	-4	/	/	/
Brc1ccc(-c2csc(-c3ccncc3)n2)cc1	105	101*	3	98	102*	11*
Cn1c(-c2ccsc2)c(-c2cccs2)c2cc(-c3cccc4[nH]ccc34)ccc21	96	112*	1	/	101*	79*
Cc1cccc(NC(=S)N/N=C/c2cccc([N+](=O)[O-])c2)c1	88	134*	1	85	145*	41*
Cc1cc(C)c(O)c(N)c1	/	/	/	106	/	/
CCN(CC)C(=O)Cn1cc(C(=O)C(=O)N2CCN(c3ccccc3)CC2)c2ccccc21	108	2	-1	/	/	/
CCOc1ccccc1Nc1nc(N)nc(CSc2nccc(C)n2)n1	91	81*	1	92	70*	60*
O=[N+]([O-])c1cccc2ccc(/C=C/c3ccc(F)cc3)nc12	101	186*	6	135*	229*	19*
COCCNC(=S)N=Nc1c(O)[nH]c2c(C)cc(C)cc12	96	116*	-2	90	93*	71*
O=C(Nc1nnc(C2CC2)s1)c1ccncc1	96	13	-1	92	/	/
Nc1ccc(C(=O)N/N=C\C=C\c2ccc([N+](=O)[O-])cc2)cc1	99	1	2	82	/	/
Cc1cccc(-c2oc3ccccc3c2C#CCCO)c1	99	97*	4	/	68*	24*
CCCCC(OC(=O)c1ccco1)C(=O)NCc1ccc(C)cc1 (stereo not drawn)	91	0	1	/	/	/
CCCn1c(CN2CCN(c3cccc(Cl)c3)CC2)nc2c1c(=O)n(C)c(=O)n2C	101	2	1	77	/	/
Cc1cccc(NC(=O)c2cnc3sccn3c2=O)c1C	94	/	3	97	/	/
O=[N+]([O-])c1cccc(C=NNc2ccc3ccccc3n2)c1O	97	/	-11	/	/	/
Nc1nc2ccccc2n1/N=C/c1ccc(Br)cc1	98	88*	3	81	102*	19*
CC1=C(C(=O)OCCOc2ccccc2)C(c2ccsc2)NC(=O)N1C (stereo not drawn)	92	6	0	102	/	/
Cc1ccc(Nc2ncccc2C(N)=O)cc1	95	151*	5	88	133*	/
Cc1cccc(Sc2nc(-c3ccccc3)ncc2C(=O)O)c1	101	15	1	121	/	/
Cc1nc(C(F)(F)F)ccc1C(=O)N1CCC1(C)C(=O)NS(=O)(=O)c1cccc(Cl)c1 (stereo not drawn)	98	/	0	/	/	/
O=C(Nc1ccc(Br)cc1)N1CCc2ccccc2C1	94	98*	6	/	156*	55*
Nn1c(SCC(=O)Nc2nccs2)nnc1-c1ccccn1	92	14	0	/	/	/
